MrgX1 agonist – activates human MrgX1 receptor signaling | MrgX1-HEK293 cells, Fluo-4 calcium fluorescence, agonist mode; hits give high values | AID 588627 | Q96LB2 | 310,000 tested, 0.44% active | B-score at 10 µM;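 active means calcium response B-score plate-corrected fluorescence ratio at least 3 library SD, with starting fluorescence B-score inside 5 SD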
Target sequence (Q96LB2 whole entry, looked up): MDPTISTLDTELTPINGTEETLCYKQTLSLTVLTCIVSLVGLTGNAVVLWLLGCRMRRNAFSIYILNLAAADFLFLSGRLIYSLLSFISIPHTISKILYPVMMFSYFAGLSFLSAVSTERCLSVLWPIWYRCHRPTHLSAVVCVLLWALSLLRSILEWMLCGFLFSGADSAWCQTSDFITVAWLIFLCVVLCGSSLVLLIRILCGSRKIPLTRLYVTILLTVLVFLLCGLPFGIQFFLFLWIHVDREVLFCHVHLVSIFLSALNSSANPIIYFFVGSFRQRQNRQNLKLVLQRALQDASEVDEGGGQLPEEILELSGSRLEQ
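Material: MrgX1-expressing HEK293 cells / Dosing: compound as first of three additions / Incubation: overnight seeding, then 1 h dark dye loading / Signal: Fluo-4 NW calcium fluorescence / Evaluation: B-scored fluorescence response ratio / Benchmarks: positive and negative control wells on each plate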
RGS4 inh – inhibitors of human RGS4. HEK293 M3R/RGS4 inducible, Fluo-4 calcium flux; hits give high values; triggered by carbachol at its EC20. B-score at 10 µM. 310,000 tested, 0.45% active. AID 463165;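 active means B-score, a plate-corrected calcium signal, over three deviations above library mean, with baseline fluorescence within five deviations of library mean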;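 further: RGS4 expression induced by doxycycline in cells with stable M3 receptor; B-score is computed from the integrated fluorescence ratio over baseline after carbachol; higher B-score means a larger calcium signal and so more RGS4 inhibition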
MrgX1 antagonist – antagonists of human MrgX1 receptor; Q96LB2; MRGX1-HEK293 calcium flux, Fluo-4, BAM8-22 antagonism; hits give low values; B-score at 10 µM; 310,000 tested, 1.3% active;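 active means calcium-response B-score plate-corrected more than 3 library SD below zero, starting fluorescence within 5 deviations, no agonist response on first addition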;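 further: peak minus trough fluorescence over baseline after final BAM8-22 challenge near maximal dose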
MrgX1 allo act – human MrgX1 positive allosteric modulation, primary screen; 310,000 tested, 0.63% active; MrgX1-HEK293, Fluo-4 calcium flux, FDSS; hits give high values; B-score at 10 µM; AID 588675;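 active means plate-corrected calcium response at least 3 library SD above typical, normal starting fluorescence, not activating the receptor alone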;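 further: compound read alongside a low EC10 to EC30 dose of BAM8-22 agonist; peak minus trough fluorescence over baseline measured at the second addition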
RGS4 pot – RGS4 potentiation or activation; HEK293 M3R/inducible RGS4, carbachol calcium flux Fluo4; hits give low values; 310,000 tested, 0.92% active; B-score at 10 µM;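 active means B-score of the integrated calcium signal more than 4 SD below the library mean, with starting fluorescence not abnormally high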;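 further: negative B-score means reduced calcium response which marks RGS4 activation or potentiation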
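test system = HEK293 cells with stable M3R and inducible RGS4 | schedule = recording 10 s baseline at 1 Hz, 100 s post-agonist | technique = Fluo4-AM (2 µM) calcium-flux fluorescence, kinetic read | measure = Agonist-evoked peak-minus-minimum fluorescence over baseline, integrated ratio, B score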
RGS4 block valid – validation of RGS4 inhibitors; shares compounds with RGS4 inh; AID 492999; HEK293 M3R/RGS4, carbachol calcium Fluo-4 fluorescence; carbachol added at its EC20; 0 = buffer wells, 100 = carbachol control; calcium response, % at 10 µM; 1,700 tested, 65% active;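 active means duplicate-averaged calcium response above the buffer-only control mean plus 5 SD of those controls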;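 further: integrated fluorescence ratio F max minus min over baseline F0; higher response in RGS4-induced cells means RGS4 inhibition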
M3R Ca ctr – checks RGS4 inhibitor effects in non-induced HEK293 M3R cells; shares compounds with RGS4 inh; carbachol calcium Fluo-4; submaximal (EC20) carbachol stimulus; buffer wells 0%, carbachol control wells 100%; activity (percent), % at 10 µM; 1,900 tested, 20% active; call rule not given here;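 further: RGS4 induction absent so cells express M3R without RGS4; higher means more calcium signal and flags a non-specific hit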
M3R basal Ca ctr – signal in non-induced cells without carbachol, RGS4 inhibitor counter-screen. shares compounds with RGS4 inh. HEK293 M3R/RGS4 non-induced, Fluo-4 calcium, no carbachol; normalised: buffer wells 0%, carbachol wells 100%. calcium response (agonist-mode artifact), % at 10 µM. 1,900 tested, 22% active;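 active means duplicate-averaged calcium rise in uninduced cells above buffer wells' mean plus 5 SD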
Active calls of the source: *; i = inactive; x = no result given. This is a sample that favours compounds with a hit; in the whole collection about 3.5% have one here.

SMILES	MrgX1 agonist	RGS4 inh	MrgX1 antagonist	MrgX1 allo act	RGS4 pot	RGS4 block valid	M3R Ca ctr	M3R basal Ca ctr
COc1ccc(Cc2noc(CN(C)CC3(N4CCOCC4)CCCCC3)n2)cc1OC	i	i	i	i	i	x	x	x
CCOCCCNC(=O)/C(C#N)=C/c1ccc([N+](=O)[O-])o1	i	8.1*	i	8.4*	i	31%*	i	i
O=S(=O)(/N=C(\Sc1ccc(Cl)cc1)c1ccccc1)c1ccccc1	i	i	i	i	i	i	i	18%*
CCC(C)c1ccccc1N1CC(C(=O)NCCc2ccc(OC)c(OC)c2)CC1=O (stereo unspecified)	i	i	i	i	i	x	x	x
CCn1cc([N+](=O)[O-])c(C(=O)N2N=C(c3ccc4ccccc4c3)CC2c2ccccc2O)n1 (stereo unspecified)	i	i	i	i	i	x	i	i
Cc1ccc(C=Nc2ccc(N(C)C)cc2)o1	i	5.3*	i	i	i	10%*	i	i
O=C(CSC1=NS(=O)(=O)c2ccccc21)Nc1ccccc1	i	9.4*	i	i	i	25%*	i	i
O=C(NCCc1ccccc1)c1n[nH]c2ccccc12	i	i	i	i	i	x	x	x
CC(=O)C1=C(C)OC(N)=C(C#N)C1c1cccc([N+](=O)[O-])c1 (stereo unspecified)	i	7.2*	i	i	i	i	i	i
Cc1ccc(Nc2nnc(SCC(=O)c3ccc(Br)s3)s2)c(C)c1	i	i	i	i	i	x	x	x
O=c1[nH][nH]c(-c2ccccc2O)c1C(C[N+](=O)[O-])c1ccc(Cl)cc1Cl (stereo unspecified)	i	6.2*	i	i	i	i	i	i
Cc1cc(C)cc(N(C(=O)c2csnn2)C(C(=O)NC2CCCC2)c2ccccn2)c1 (stereo unspecified)	i	i	i	i	i	x	x	x
Cc1ccc(-c2nnc(Oc3ccc(NC(=O)c4ccccc4)cc3)c3ccccc23)cc1	i	i	i	i	i	x	x	x
COC(=O)c1ccc(N2NC(=O)/C(=C/c3ccc(OC)c(OC)c3)C2=O)cc1	i	6.2*	i	i	i	20%*	40%*	i
Clc1ccc(-c2csc(N/N=C/c3ccco3)n2)cc1	i	i	i	i	i	x	x	x
CCOc1ccc(NC(=O)C2CC(=O)N(c3ccc4c(c3)OCCO4)C2)cc1OCC (stereo unspecified)	i	i	i	i	i	x	x	x
COc1ccccc1CNC(c1ccccc1)c1ccccc1	i	i	i	i	i	x	x	x
CCCCNC(=S)Nc1cccc(C(C)=O)c1	i	i	i	i	i	x	x	x
COc1ccc(OC)c(N=CC2=C(O)CC(C)(C)CC2=O)c1	i	i	i	i	i	x	x	x
CCOc1ccc(-c2c(C(=O)N/N=C/c3ccc(C)cc3)nnn2-c2nonc2N)cc1	i	i	i	i	i	i	i	i
O=C(/C=C/c1ccnc2ccccc12)c1cccs1	i	14*	i	i	i	18%*	41%*	i
CC[C@]1(c2ccccc2)C(=O)N(C(=O)OC)N1C(=O)OC	i	i	i	i	i	x	x	x
O=S(=O)(Nc1nc2ccccc2nc1Nc1cccc(S(=O)(=O)N2CCCCC2)c1)c1ccccc1	i	i	i	i	i	x	x	x
COc1ccc(S(=O)(=O)Nc2ccc(S(=O)(=O)Nc3ccc(F)cc3)cc2)cc1C	i	5*	i	i	i	22%*	i	i
CCS(=O)(=O)C1=NN2C(=N)/C(=C\c3ccc(SCc4ccco4)o3)C(=O)N=C2S1	x	i	x	x	i	x	x	x
